The source of these data is ChEMBL document CHEMBL1221405, “Chlorinated iridoid glucosides from Veronica longifolia and their antioxidant activity” (J Nat Prod, 2010).

In brackets after ≈: the same amount, converted by molar mass.

Format in all cases: functional
The nature of assay [1]: Antioxidant activity assessed as superoxide radical scavenging activity by NBT method. A digest of the protocol:
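Alkaline DMSO method (modified Kunchandy and Rao). Samples in DMSO were mixed with NBT (1 mg/mL in DMSO). Alkaline DMSO (DMSO with 5 mM NaOH in water) was added to give the final mixture. Absorbance was read at 560 nm.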

Assay [2] can be described thus: Antioxidant activity assessed as nitric oxide scavenging activity after 150 mins by Griess assay. Summed up: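 Serially diluted samples were mixed with an equal volume of 10 mM sodium nitroprusside in PBS and incubated under light at room temperature for 150 min. After 10 min, nitrite chromophore absorbance was read at 577 nm.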
In general terms: Griess reagent forms a coloured azo dye with nitrite.

For assay [3], the system named is Radical scavenging activity. In words: Antioxidant activity assessed as DPPH radical scavenging activity after 30 mins. Summed up: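 Compounds in MeOH at various concentrations were added to DPPH in MeOH (80 µg/mL). After 30 min, remaining DPPH was read by absorbance at 520 nm. Scavenging was calculated against a blank (100%) holding only DPPH and solvent.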
Background: Loss of DPPH colour is used to gauge radical scavenging.

By IC50 is commonly meant the midpoint of a concentration-inhibition curve. For `O=C1O[C@H]([C@@H](O)CO)C(O)=C1O` [ASCORBIC ACID], the IC50 in assay [1] is 13 mg/L (≈ 73.8 µM); in assay [2], over 1000 mg/L; in assay [3], under 10 mg/L.
For `O=C(O[C@H]1[C@@H]2C=CO[C@@H](O[C@H]3O[C@@H](CO)[C@H](O)[C@@H](O)[C@@H]3O)[C@@H]2[C@](O)(CO)[C@@H]1Cl)c1ccc(O)c(O)c1` [LONGIFOLIOSIDES A] the same measures were 92 mg/L (≈ 172 µM), 149 mg/L (≈ 279 µM) and 27 mg/L (≈ 50.5 µM).
The matching figures for `O=C(/C=C/c1ccc(O)c(O)c1)O[C@H]1[C@@H]2C=CO[C@@H](O[C@H]3O[C@@H](CO)[C@H](O)[C@@H](O)[C@@H]3O)[C@@H]2[C@](O)(CO)[C@@H]1Cl` [LONGIFOLIOSIDE B]: 199 mg/L (≈ 355 µM), 285 mg/L (≈ 508 µM) and 19 mg/L (≈ 33.9 µM).
For `O=c1c(O)c(-c2ccc(O)c(O)c2)oc2cc(O)cc(O)c12` [QUERCETIN] the same measures were 68 mg/L (≈ 225 µM), 96 mg/L (≈ 318 µM) and under 10 mg/L.
